23 compounds from ChEMBL document CHEMBL1136932, “Discovery, SAR, and pharmacokinetics of a novel 3-hydroxyquinolin-2(1H)-one series of potent D-amino acid oxidase (DAAO) inhibitors” (J Med Chem, 2009) can be followed below.

Data set [1] is described as follows: Displacement of [3H]glycine from NMDA receptor at 10 uM. On the technique in general: Displacement assays read how much labelled ligand stays bound in the presence of the test substance.
A further data set concerns the target T1, D-aspartate oxidase (Homo sapiens, UniProt Q99489).
T1 sequence (Q99489 whole entry): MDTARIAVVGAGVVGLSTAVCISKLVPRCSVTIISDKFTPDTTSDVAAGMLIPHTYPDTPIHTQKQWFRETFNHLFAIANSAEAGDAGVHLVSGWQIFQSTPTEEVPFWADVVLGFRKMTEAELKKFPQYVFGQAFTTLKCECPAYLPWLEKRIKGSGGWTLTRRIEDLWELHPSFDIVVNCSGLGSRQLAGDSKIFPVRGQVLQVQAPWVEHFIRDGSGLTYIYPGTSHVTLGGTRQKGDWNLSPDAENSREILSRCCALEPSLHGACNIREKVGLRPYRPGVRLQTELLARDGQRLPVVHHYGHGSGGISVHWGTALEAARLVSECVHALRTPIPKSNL
Nature of the data set: Inhibition of human recombinant DDO expressed in sf9 insect cells assessed as degradation of D-aspartic acid by fluorescence assay.

A short description of data set [2]: Dissociation constant, pKa of the compound. The class given is physicochemical.
Data set [3] is described as follows: Clearance in Sprague-Dawley CD rat plasma at 3 mg/kg, po and 1 mg/kg, iv. The class given is ADME, organism-based.
The next data set deals with Rattus norvegicus. Nature of the data set: Volume of distribution in Sprague-Dawley CD rat at 3 mg/kg, po and 1 mg/kg, iv. It is filed as ADME, organism-based. The conditions noted are these: in vivo.
A short description of data set [4]: Half life in Sprague-Dawley CD rat at 3 mg/kg, po and 1 mg/kg, iv. It is filed as ADME, organism-based. The following applies: in vivo.
The nature of data set [5]: Oral bioavailability in Sprague-Dawley CD rat at 3 mg/kg. The class given is ADME, organism-based. The following applies: in vivo.
A short description of data set [6]: Cmax in Sprague-Dawley CD rat at 3 mg/kg, po. The class given is ADME, organism-based. Set-up: dose 3 mg/kg, route oral. The following applies: in vivo.
In another data set the target is D-amino-acid oxidase (Rattus norvegicus, UniProt O35078). Nature of the data set: Inhibition of rat recombinant DAAO expressed in sf9 insect cells assessed as degradation of D-serine by fluorescence assay.
Chain of D-amino-acid oxidase (O35078 whole entry): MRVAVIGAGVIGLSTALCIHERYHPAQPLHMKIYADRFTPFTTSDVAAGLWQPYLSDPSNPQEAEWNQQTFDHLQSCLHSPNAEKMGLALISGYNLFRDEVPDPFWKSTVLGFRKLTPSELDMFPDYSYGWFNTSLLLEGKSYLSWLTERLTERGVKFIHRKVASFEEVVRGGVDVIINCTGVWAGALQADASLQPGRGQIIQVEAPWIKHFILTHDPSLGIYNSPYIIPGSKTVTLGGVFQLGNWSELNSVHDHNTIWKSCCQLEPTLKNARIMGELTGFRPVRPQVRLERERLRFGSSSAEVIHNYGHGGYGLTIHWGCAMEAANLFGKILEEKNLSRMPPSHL
Data set [7] is described as follows: Ratio of drug level in brain to plasma in 129/SVEV mouse at 10 mg/kg, sc after 4 hrs. The following applies: read-out: BPR.
Data set [8] is described as follows: Ratio of drug level in brain to plasma in Sprague-Dawley CD rat at 56 mg/kg, sc after 4 hrs. The class given is ADME, organism-based. Further details: dose 56 mg/kg, route subcutaneous. The following applies: read-out: BPR.
Data set [9] in a line: Fraction unbound in Sprague-Dawley CD rat brain at 56 mg/kg, sc after 4 hrs. The class given is ADME, organism-based. Further details: dose 56 mg/kg, route subcutaneous.
Data set [10] has as its system Brain. Nature of the data set: Free drug level in Sprague-Dawley CD rat brain at 56 mg/kg, sc after 4 hrs. It is filed as ADME, organism-based. Set-up: dose 56 mg/kg, route subcutaneous. The conditions noted are these: in vivo.
The test system of data set [11] is Brain. The data set can be described thus: Free drug level in 129/SVEV mouse brain at 10 mg/kg, sc after 4 hrs. The conditions noted are these: in vivo.
The test system of a further data set is Mus musculus. The data set can be described thus: Elevation of D-serine level in 129/SVEV mouse cerebellum at 10 mg/kg, sc after 4 hrs by LC/MS-MS analysis. Set-up: dose 10 mg/kg. It is filed as functional, organism-based. A digest of the protocol: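 Male rats (1-2 mL/kg) or male mice (10 mL/kg) received compound or vehicle sc in 5% DMSO/5% Cremophor EL/90% saline. At 4 h, cerebella were taken under CO2 anesthesia, homogenized in 3 volumes PBS and extracted with 16 volumes acetonitrile, and the supernatant was dried.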

Activity calls are given as the source filed them.

Regarding `O=c1[nH]c2cccc(F)c2cc1O`, the inhibition (usually how much of the control response was suppressed) in [1] was under 50%. Also, the IC50 (as a rule, the concentration at which inhibition is half-maximal) at D-aspartate oxidase worked out at 64 µM.

With `Cc1c(O)c(=O)[nH]c2ccccc12`, the IC50 on D-aspartate oxidase amounted to 32.3 µM.

On to `Cc1ccc2cc(O)c(=O)[nH]c2c1`, for which, on D-aspartate oxidase, the IC50 worked out at 21.5 µM.

As to `Cc1cccc2cc(O)c(=O)[nH]c12`, on D-aspartate oxidase, the IC50 worked out at 31.6 µM.

In the case of `O=c1[nH]c2nccnc2cc1O`, the IC50 on D-aspartate oxidase is over 50 µM.

For `O=c1[nH]c2ccncc2cc1O`, the IC50 on D-aspartate oxidase was over 36 µM.

Turning to `CCc1cccc2cc(O)c(=O)[nH]c12`, on D-aspartate oxidase, the half-inhibitory concentration (IC50) was over 50 µM.

With `Cc1cccc2[nH]c(=O)c(O)cc12`, the inhibition in data set [1] was under 50%.

In turn, `O=c1[nH]c2c(F)cccc2cc1O` came in with an inhibition in data set [1] of under 50%.

Consider `Oc1noc2cc(Cl)ccc12`, for which the pKa (in general, the pH at which an ionisable group is half protonated) in data set [2] worked out at 4.

`O=c1[nH]c2ccc(F)cc2cc1O` gave a clearance in data set [3] of 72 mL/min/kg. The compound also gave a Vd in the data set on Rattus norvegicus of 2.3 L/kg. Also, in [4], the half-life (as a rule, the time needed for the level to fall by half in the phase considered) is 0.9 h. Moreover, the bioavailability (in general, dose-corrected exposure relative to a reference, in per cent) in data set [5] was determined as 44%. Moreover, the highest level in [6] (Cmax) was 216 ng/mL. Besides, the inhibition in data set [1] is under 50%.

Take `O=c1[nH]c2c(Cl)cccc2cc1O`: on D-aspartate oxidase, the IC50 is over 43.4 µM.

`Cc1cc(C(=O)O)n[nH]1` displayed a pKa in [2] of 4.

Regarding `O=c1[nH]c2cc(F)ccc2cc1O`, the clearance in [3] was 15 mL/min/kg. Besides, the Vd in the data set with Rattus norvegicus came out at 1.2 L/kg. The compound further had a half-life in [4] of 5.4 h. In data set [5], the bioavailability came out at 38%. Further, the Cmax (usually the maximum level reached in the sampled fluid or tissue) in data set [6] came to 754 ng/mL. In [1], this compound came in with an inhibition of under 50%. Moreover, the IC50 at D-aspartate oxidase came out at 22.4 µM.

With `O=c1[nH]c2ccc(Cl)cc2cc1O`, the IC50 at D-aspartate oxidase is over 50 µM.

With `O=c1[nH]c2cccc(Cl)c2cc1O`, the figures for the IC50 on D-amino-acid oxidase and on D-aspartate oxidase were 0.04 µM and 206 µM, respectively. In data set [1], this compound returned an inhibition of under 50%.

Regarding `O=C(O)c1cc2occc2[nH]1`, the IC50 at D-amino-acid oxidase is 0.424 µM; on D-aspartate oxidase, over 19.5 µM. The pKa in [2] amounted to 4. Moreover, the Kp at 4 h in data set [7] was determined as 0.8.

In data set [1], `O=c1[nH]c2ncccc2cc1O` displayed an inhibition of under 50%. The IC50 at D-aspartate oxidase is over 7.64 µM.

As to `O=c1[nH]c2ccccc2cc1O`, in data set [3], the clearance amounted to 46 mL/min/kg. The compound further yielded a Vd in the data set on Rattus norvegicus of 10.8 L/kg. In data set [5], this compound yielded a bioavailability of 0.9%. This compound returned a Cmax in data set [6] of 5.5 ng/mL. For the same compound, the Kp at 4 h in data set [8] was found to be 0.7; in [7] it was 2. Besides, the fraction unbound (as a rule, the share of the substance not bound to proteins or other matrix) at 4 h in data set [9] turned out to be 0.22. Moreover, the Drug uptake in the data set on Brain [10] is reported as 670 nM; in the data set on Brain [11] it was 15 nM. In data set [1], this compound showed an inhibition of 29%. For the same compound, the pKa in [2] was 8.7.

Consider `O=c1[nH]c2cccnc2cc1O`, for which the IC50 on D-aspartate oxidase is over 50 µM.

For the compound `O=c1[nH]c2cnccc2cc1O`, at D-aspartate oxidase, the IC50 was over 50 µM.

In the case of `O=c1[nH]c2ncc(F)c(Cl)c2cc1O`, the result in the data set on Mus musculus was Active. Besides, the Drug uptake in the data set with Brain [11] is 12 nM. Besides, the Kp at 4 h in data set [7] amounted to 0.1.

Regarding `CCc1cccc2[nH]c(=O)c(O)cc12`, the inhibition in data set [1] is under 50%.
